Shown are actives, neighbours in structure and some others; about 1.7% of the full set was active somewhere.
UCH37 inh = human UCH37 deubiquitinating enzyme inhibition; inhibition, % (no concentration beside the values); purified proteasome/UCH37, Ub-AMC cleavage fluorescence; hit rate 0.33% among 330,000; Q9Y5K5;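 active means mean inhibition over replicate wells above about 20%, limit read from the data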;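 further: 0% = compound-free wells with enzyme and 100% = wells lacking proteasome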
Target sequence (Q9Y5K5 whole entry, looked up): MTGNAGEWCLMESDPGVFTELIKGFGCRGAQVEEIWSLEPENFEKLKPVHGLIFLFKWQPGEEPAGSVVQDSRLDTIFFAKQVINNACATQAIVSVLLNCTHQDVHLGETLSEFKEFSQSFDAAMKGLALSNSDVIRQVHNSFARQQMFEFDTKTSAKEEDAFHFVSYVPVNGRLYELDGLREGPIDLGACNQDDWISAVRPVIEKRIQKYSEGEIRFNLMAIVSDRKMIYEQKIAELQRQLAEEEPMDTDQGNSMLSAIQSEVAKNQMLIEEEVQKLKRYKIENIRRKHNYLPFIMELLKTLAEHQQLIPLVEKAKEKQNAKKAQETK
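system = Proteasome-associated human UCH37 deubiquitinase | amount = 0.15 nM proteasome as dispensed | medium = pH 7.4 Tris-HCl (50 mM) with ovalbumin, ATP-MgCl2, DTT | incubation = 30 min preincubation with enzyme, 25 min cleavage at room temperature | detection = AMC fluorescence 355/460 nm | read-out basis = percent inhibition | controls = no-proteasome and no-compound wells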
PLC-beta3 inh = blocks human PLC-beta3 enzyme activity. Q01970. Purified PLC-beta3, fluorogenic substrate, fluorescence. inhibition, % at 12.2 µM. hit rate 0.18% among 370,000; in the data active means inhibition above about 11%;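 further: 0% = median of compound wells on plate and 100% = full blocker control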
PLC-gamma1 inh = PLC-gamma1 (human) inhibition, primary screen. P19174. inhibition, % at 12.2 µM. AID 720700. hit rate 0.84% among 370,000. purified PLC-gamma1, fluorogenic substrate, fluorescence; in the data active means inhibition above about 9.5%
Rpn11 block = Rpn11 (human) deubiquitinase inhibition; O00487; human 26S proteasome, Ub4-pepOG fluorescence polarization; 20S core pre-blocked with epoxomicin; inhibition, % at 20 µM; hit rate 0.59% among 360,000; AID 588493;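 active means inhibition at 20 µM, scaled to each plate's controls, above about 33%, limit read from the data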
Target sequence (O00487 whole entry, looked up): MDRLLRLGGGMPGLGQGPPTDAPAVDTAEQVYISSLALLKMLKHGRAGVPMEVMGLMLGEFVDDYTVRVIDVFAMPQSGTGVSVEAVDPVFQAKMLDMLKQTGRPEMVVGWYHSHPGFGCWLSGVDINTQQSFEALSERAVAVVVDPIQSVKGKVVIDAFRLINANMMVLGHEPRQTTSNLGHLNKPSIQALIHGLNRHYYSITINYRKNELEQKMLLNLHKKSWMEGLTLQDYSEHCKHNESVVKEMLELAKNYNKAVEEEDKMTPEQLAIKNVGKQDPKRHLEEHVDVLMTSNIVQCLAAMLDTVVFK
Rpn11 inh conf = Rpn11 inhibition confirmation, single concentration | AID 602318 | hit rate 29% among 1,900 | shares compounds with Rpn11 block | inhibition, % at 20 µM | purified human 26S proteasome, Ub4-pepOG fluorescence polarization; proteasome pretreated with epoxomicin
MMP-2 counter = MMP-2 (human) inhibition counter-screen; AID 602330; shares compounds with Rpn11 block; inhibition, % at 20 µM; recombinant MMP-2, FRET peptide cleavage fluorescence; hit rate 4% among 1,900;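 further: human MMP-2 activated beforehand with APMA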
Thrombin inh = thrombin (bovine) inhibition counter-screen. AID 602333. hit rate 13% among 1,900. bovine thrombin cleavage of Ub4-pepOG, fluorescence polarization. inhibition, % at 20 µM. shares compounds with Rpn11 block;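 active means mean inhibition at least 40% at 20 µM, or signal 3 deviations below plate average, so some actives read negative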;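 further: plate controls were thrombin with DMSO for no effect and buffer wells lacking thrombin for full effect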
* hit, by the source's call; i = inactive; nt = no result shown; + = active, no number. Unless noted, no stated cut-off is given here; in the data, active means inhibition above about 40%; inactive means the rest.

SMILES	UCH37 inh	PLC-beta3 inh	PLC-gamma1 inh	Rpn11 block	Rpn11 inh conf	MMP-2 counter	Thrombin inh
COc1ccc(C=NNC(=O)c2cccc(NC(=O)c3ccc(Cl)cc3)c2)c(OC)c1	-22	nt	nt	nt	nt	nt	nt
COC(=O)c1ccc(Nc2nc(-c3ccncc3)nc3ccccc23)cc1	-54	-65	-47	112*	33	-30	5
CC1=NN(c2ccccc2)C(=O)/C1=C\c1cn(-c2ccccc2)nc1C	1	-2	-2	8	nt	nt	nt
Cc1ccc(-c2nc3ccccc3o2)cc1NC(=S)NC(=O)c1cc2ccccc2o1	7	-4	-6	47*	-3	-14	11
CCc1ccc(C(=O)NNc2ccc(Cl)cc2)cc1	4	-4	5	37*	-4	-22	-9
CCC(C)(C)NC(=O)Cc1ccc(OC)c(OC)c1	2	-2	-4	138*	6	-15	-8
Cc1cccc(NC(=S)N/N=C/c2ccc([N+](=O)[O-])s2)c1	nt	-16	-16	39*	2	36	-13
Cc1cc(C)nc(NN=Cc2ccccc2OCc2ccc(Br)cc2)n1	1	nt	nt	nt	nt	nt	nt
Cc1ccc(CNC(=O)CCCCCNc2nc(=S)[nH]c3ccccc23)cc1	4	-2	-1	nt	nt	nt	nt
CN(C)c1ccc(C=NNC(=O)c2cccc3cc[nH]c23)cc1	-78	nt	nt	nt	nt	nt	nt
CC(C)(C)c1cc(C(=O)NN=Cc2ccc([N+](=O)[O-])s2)n[nH]1	2	nt	nt	nt	nt	nt	nt
CCOC(=O)c1sc(N2C(=O)C(O)=C(C(=O)c3ccco3)C2c2cccc([N+](=O)[O-])c2)nc1C (stereo not drawn)	-19	-17	-1	2	nt	nt	nt
CCN1CCc2c(sc(NC(=O)c3ccc(S(=O)(=O)N(CC)c4ccccc4)cc3)c2C(N)=O)C1	nt	-127	-135	58*	76*	-246	11
CCCc1noc(-c2ccc(-c3ccccc3)cc2)n1	0	4	-18	196*	-1	-9	-11
CCOC(=O)CSC1=NC(=O)/C(=C\c2ccc(Cl)cc2)S1	5	-12	-9	50*	74*	12	66*
C=CCc1cccc(C=NNC(=O)C(=O)Nc2ccc(C)cc2)c1O	0	nt	nt	nt	nt	nt	nt
COc1ccc(S(=O)(=O)N(C)CC(=O)Nc2ccc(C(N)=O)cc2)cc1OC	-2	-1	1	0	nt	nt	nt
NC(=NOC(=O)C1CCCCC1)c1cccc([N+](=O)[O-])c1	1	nt	nt	nt	nt	nt	nt
COc1cc(/C=N/NC(=O)c2ccc(O)cc2)ccc1OCC(=O)Nc1cccc([N+](=O)[O-])c1	nt	-8	-1	116*	9	-18	-3
Cc1cc(O)c(C(C)C)cc1N=Cc1ccccc1O	9	-10	0	45*	25	-20	24
COCCCNc1ncnc2c1cnn2-c1ccc(C)cc1C	2	-3	1	0	nt	nt	nt
Cc1csc(NC(=O)CSc2nc3sc(C)c(C)c3c(=O)[nH]2)n1	2	-4	-3	53*	44*	-5	29
CCN(Cc1ccccc1)c1ccc(C=NNC(=S)NC(C)C)cc1	-52	nt	nt	nt	nt	nt	nt
CCCCCCCCN1[C@@H](CC(=O)OC)c2cc(F)ccc2S1(=O)=O	5	-1	-2	56*	10	-9	5
CC(C)CN(C(=O)COC(=O)c1ccc2ccccc2n1)C1CCS(=O)(=O)C1 (stereo not drawn)	0	2	0	1	nt	nt	nt
SMILES	UCH37 inh	PLC-beta3 inh	PLC-gamma1 inh	Rpn11 block	Rpn11 inh conf	MMP-2 counter	Thrombin inh
CCOC(=O)CSc1nc2ccccc2n1C(=O)OCC	6	4	-3	46*	51*	-18	32
COc1cc(/C=C2\SC(N3CCC(C)CC3)=NC2=O)ccc1O	5	-235	-157	65*	34	-15	28
O=C(NN1C(=O)/C(=C/c2ccc(O)c([N+](=O)[O-])c2)SC1=S)c1ccccc1Cl	24*	-6	5	71*	51*	-8	42*
NC(=O)C(=O)NN=Cc1c(F)c(F)c(F)c(F)c1F	6	nt	nt	nt	nt	nt	nt
Cc1cc(C)n2nc(N)c(N=Nc3ccc4c(c3)OCO4)c2n1	6	0	0	44*	37	-63	36
Cc1ccc2nc(C)cc(Nc3ccc([N+](=O)[O-])cc3)c2c1	1	-2	-2	45*	34	-10	-5
Cn1c(SCC(=O)NCC2CCCO2)ncc(C(=O)Nc2ccc(Cl)cc2)c1=O (stereo not drawn)	-181	-8	-2	64*	11	-47	-3
O=[N+]([O-])c1cc(Br)c(Nc2ccccc2)c([N+](=O)[O-])c1	5	-4	7	-5	nt	nt	nt
COc1ccc(CC(N)c2csc(Nc3cccc(OC)n3)n2)cc1 (stereo not drawn)	nt	0	0	2	nt	nt	nt
CCC(CO)N=CC1=C(O)CC(C)(C)CC1=O (stereo not drawn)	3	9	1	-1	nt	nt	nt
COCCn1c(=NC(=O)c2cc(-c3cccs3)nc3ccccc23)sc2cc(S(N)(=O)=O)ccc21	-290	i	i	58*	20	32	10
CC1CCN(CC(O)COc2ccc(OCC(O)CN3CCC(C)CC3)cc2)CC1 (stereo not drawn)	-1	-1	1	-1	nt	nt	nt
CC(C)=CCCC1=CCC(C(C)=NNC(N)=O)CC1 (stereo not drawn)	11	nt	nt	nt	nt	nt	nt
C[N+](C)(C)CC(=O)NN=Cc1c2ccccc2cc2ccccc12	1	nt	nt	nt	nt	nt	nt
Cc1ccc(N(CC(=O)NCCSCc2ccco2)S(=O)(=O)c2ccc(C)cc2)cc1	1	-3	0	53*	21	15	8
O=c1cc(Cl)[nH]c(=O)n1CCNc1ncc(C(F)(F)F)cc1Cl	3	-18	-15	82*	99*	7	87*
O=C(NN=Cc1cccnc1)c1ccccc1NS(=O)(=O)c1cccs1	6	nt	nt	nt	nt	nt	nt
CC(C)=CCC/C(C)=C/CNC(=O)C[C@H]1C[C@H](C(=O)N2CCOCC2)[C@@]2(CCC3CCCC3)c3[nH]c4cc(-c5ccco5)ccc4c3CCN2C1=O	-29	-423	-263	45*	2	16	9
O=C(CN1C(=O)C2C3C=CC(C3)C2C1=O)Nc1nc(SCc2ccc(Cl)cc2)n[nH]1 (stereo not drawn)	0	1	4	112*	1	29	4
CN1CCN(C(c2ccc(Cl)cc2)c2cc(Cl)c3cccnc3c2O)CC1 (stereo not drawn)	nt	-22	-14	46*	44*	28	-8
Cc1ccc(O)c(N=NC2=C(O)CC(C)(C)CC2=O)c1	16	-2	-3	47*	11	-87	6
COc1ccc(/C=C2\C(=O)NC(=S)N2C(=O)c2ccc(F)cc2)cc1	-3	-21	-15	+	+	12	+
Cc1ccc(-c2nc(CN3CCCCC3CCN3CCCC3=O)c(C)o2)o1 (stereo not drawn)	0	-6	-10	41*	18	5	16
CCN1CCc2nc(NC(=O)C(c3ccccc3)c3ccccc3)sc2C1	1	-41	-25	43*	10	-19	-3

Assay outcomes from PubChem.
